ChEMBL document CHEMBL4602736, “Progress in the Field of Aldehyde Dehydrogenase Inhibitors: Novel Imidazo[1,2-a]pyridines against the 1A Family” (ACS Med Chem Lett, 2020)
pIC50, pKi: −log10 of the molar value. Active and inactive are the calls of the source. The rule behind the calls is not given here.

How the values were obtained:
[1] = target: T1, Aldehyde dehydrogenase 1A1 (Homo sapiens) (UniProt P00352); assay: Inhibition of human recombinant ALDH1A1 assessed as remaining enzyme activity at 25 uM pre-incubated for 5 mins before acetaldehyde addition by continuous spectrometric assay relative to control
T1 sequence (whole entry): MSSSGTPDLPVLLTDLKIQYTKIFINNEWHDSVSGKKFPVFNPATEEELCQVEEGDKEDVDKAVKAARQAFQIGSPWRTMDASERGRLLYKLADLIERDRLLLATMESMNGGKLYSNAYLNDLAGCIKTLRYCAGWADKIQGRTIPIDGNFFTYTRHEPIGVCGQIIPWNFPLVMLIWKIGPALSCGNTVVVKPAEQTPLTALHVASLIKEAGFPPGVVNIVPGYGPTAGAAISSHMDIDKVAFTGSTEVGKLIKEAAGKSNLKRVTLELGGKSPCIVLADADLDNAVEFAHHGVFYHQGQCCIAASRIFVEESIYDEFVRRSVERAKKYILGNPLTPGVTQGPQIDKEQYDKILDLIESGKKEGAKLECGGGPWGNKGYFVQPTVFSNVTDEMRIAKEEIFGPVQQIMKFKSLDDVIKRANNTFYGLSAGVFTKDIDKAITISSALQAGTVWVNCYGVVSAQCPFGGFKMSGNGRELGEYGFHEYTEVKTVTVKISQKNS
In short: (§1)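 Preliminary single-concentration screen at 25 μM against human recombinant ALDH1A1, ALDH1A2 and ALDH1A3, scored as residual enzyme activity versus control.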

[2] = target: T2, Retinal dehydrogenase 2 (Homo sapiens) (UniProt O94788); assay: Inhibition of human recombinant ALDH1A2 assessed as remaining enzyme activity at 25 uM pre-incubated for 5 mins before acetaldehyde addition by continuous spectrometric assay relative to control; in short: as §1
T2 sequence (whole entry): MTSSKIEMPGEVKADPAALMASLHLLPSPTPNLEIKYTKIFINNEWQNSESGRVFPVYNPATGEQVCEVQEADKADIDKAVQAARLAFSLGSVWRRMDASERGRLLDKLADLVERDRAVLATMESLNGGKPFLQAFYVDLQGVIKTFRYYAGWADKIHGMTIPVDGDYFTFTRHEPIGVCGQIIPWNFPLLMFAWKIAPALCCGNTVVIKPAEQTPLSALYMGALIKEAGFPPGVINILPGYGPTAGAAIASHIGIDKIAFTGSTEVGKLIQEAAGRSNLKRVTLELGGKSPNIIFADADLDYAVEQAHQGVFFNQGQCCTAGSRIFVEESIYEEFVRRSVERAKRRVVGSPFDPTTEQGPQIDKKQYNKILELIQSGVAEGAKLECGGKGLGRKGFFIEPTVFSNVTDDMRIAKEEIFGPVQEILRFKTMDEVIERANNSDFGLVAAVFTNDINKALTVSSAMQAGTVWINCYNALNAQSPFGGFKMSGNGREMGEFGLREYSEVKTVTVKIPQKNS

[3] = target: T3, Retinaldehyde dehydrogenase 3 (Homo sapiens) (UniProt P47895); assay: Inhibition of human recombinant ALDH1A3 assessed as remaining enzyme activity at 25 uM pre-incubated for 5 mins before acetaldehyde addition by continuous spectrometric assay relative to control; in short: as §1
T3 sequence (whole entry): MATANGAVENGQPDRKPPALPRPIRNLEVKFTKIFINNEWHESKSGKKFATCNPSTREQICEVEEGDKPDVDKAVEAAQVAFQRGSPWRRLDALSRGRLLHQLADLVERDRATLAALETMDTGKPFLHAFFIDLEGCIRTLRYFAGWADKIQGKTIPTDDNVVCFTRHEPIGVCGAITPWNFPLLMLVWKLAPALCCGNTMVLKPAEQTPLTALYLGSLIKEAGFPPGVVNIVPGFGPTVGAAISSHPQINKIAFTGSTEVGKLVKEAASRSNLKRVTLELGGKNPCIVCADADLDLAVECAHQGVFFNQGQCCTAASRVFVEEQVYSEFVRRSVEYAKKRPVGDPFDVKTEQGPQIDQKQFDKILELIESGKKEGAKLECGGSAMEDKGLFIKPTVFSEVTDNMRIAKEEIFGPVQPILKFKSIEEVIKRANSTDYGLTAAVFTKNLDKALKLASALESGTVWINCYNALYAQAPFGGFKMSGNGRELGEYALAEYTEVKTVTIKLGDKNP

Retinal dehydrogenase 2 [4] = target: T4, Retinal dehydrogenase 2 (Homo sapiens, UniProt O94788); assay: Competitive inhibition of human recombinant ALDH1A2 pre-incubated for 5 mins before acetaldehyde addition by continuous spectrometric assay relative to control
T4 sequence (O94788 whole entry): T2 sequence (whole entry)

U-87 MG = assay: Antiproliferative activity against human U87MG cells assessed as reduction in cell vitality at 100 nM to 10 uM incubated for 72 hrs by MTT assay; format: functional, cell-based; conditions: U-87MG ATCC
Retinal dehydrogenase 2 [5] = target: T4, Retinal dehydrogenase 2; assay: Inhibition of human recombinant ALDH1A2 pre-incubated for 5 mins before acetaldehyde addition by continuous spectrometric assay relative to control; conditions: for pIC50: read-out: IC50
In short: (§2)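 IC50 is the concentration giving 50% inhibition of the human recombinant isoform. Compounds with no significant inhibition at 25 μM were listed as not active and had no IC50 determined.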

[6] = target: T5, Aldehyde dehydrogenase 1A1 (Homo sapiens, UniProt P00352); assay: Competitive inhibition of human recombinant ALDH1A1 pre-incubated for 5 mins before acetaldehyde addition by continuous spectrometric assay relative to control
T5 sequence (P00352 whole entry): T1 sequence (whole entry)

[7] = target: T5, Aldehyde dehydrogenase 1A1; assay: Inhibition of human recombinant ALDH1A1 pre-incubated for 5 mins before acetaldehyde addition by continuous spectrometric assay relative to control; in short: as §2
[8] = target: T6, Retinaldehyde dehydrogenase 3 (Homo sapiens, UniProt P47895); assay: Competitive inhibition of human recombinant ALDH1A3 pre-incubated for 5 mins before acetaldehyde addition by continuous spectrometric assay relative to control
T6 sequence (P47895 whole entry): T3 sequence (whole entry)

[9] = target: T6, Retinaldehyde dehydrogenase 3; assay: Inhibition of human recombinant ALDH1A3 pre-incubated for 5 mins before acetaldehyde addition by continuous spectrometric assay relative to control; in short: as §2

| SMILES | Activity [1] [%] | Activity [2] [%] | Activity [3] [%] | pKi (Retinal dehydrogenase 2 [4]) | Activity (U-87 MG) | pIC50 (Retinal dehydrogenase 2 [5]) | pKi [6] | pIC50 ([7]; read-out: IC50) | pKi [8] | pIC50 [9] | IC50 (Retinal dehydrogenase 2 [5]) | IC50 [7] |
| --- | --- | --- | --- | --- | --- | --- | --- | --- | --- | --- | --- | --- |
| Cc1ccc(-c2cn3cccc(-c4ccc(Cl)cc4)c3n2)cc1 | 75 to 100 | 75 to 100 | 50 to 75 | – | – | – | – | – | – | – | – | – |
| Clc1ccc(-c2cccn3cc(-c4ccccc4)nc23)cc1 | 75 to 100 | 50 to 75 | 50 to 75 | 4.56 | Active | 4.56 | 3.77 | 3.77 | 5.06 | 5.26 | – | – |
| Fc1ccc(-c2cccn3cc(-c4ccccc4)nc23)cc1 | 75 to 100 | 25 to 50 | 25 to 50 | – | – | – | – | – | – | 5.22 | Not Active | Not Active |
| COc1ccc(-c2cn3cccc(-c4ccc(F)cc4)c3n2)cc1 | 75 to 100 | 75 to 100 | 75 to 100 | – | – | – | – | – | – | – | – | – |
| COc1cccc(-c2cn3cccc(-c4ccc(Cl)cc4)c3n2)c1 | 75 to 100 | 50 to 75 | 50 to 75 | – | – | – | – | – | – | 5.37 | Not Active | Not Active |
| COc1cccc(-c2cn3cccc(-c4ccc(F)cc4)c3n2)c1 | 75 to 100 | 25 to 50 | 50 to 75 | – | – | – | – | – | – | 5.14 | Not Active | Not Active |
| COc1cccc(-c2cn3cccc(-c4cc(OC)c(OC)c(OC)c4)c3n2)c1 | 75 to 100 | 75 to 100 | 75 to 100 | – | – | – | – | – | – | – | – | – |
| O=C(COc1ccc(-c2cccn3cc(-c4ccccc4)nc23)cc1)c1ccccc1 | 75 to 100 | 75 to 100 | 75 to 100 | – | – | – | – | – | – | – | – | – |
| COC(=O)c1ccc(-c2cccn3cc(-c4ccc(OC)cc4)nc23)cc1 | 75 to 100 | 75 to 100 | 50 to 75 | – | – | – | – | – | – | – | – | – |
| c1ccc(-c2ccc(-c3cccn4cc(-c5ccccc5)nc34)cc2)cc1 | 75 to 100 | 75 to 100 | 75 to 100 | – | – | – | – | – | – | – | – | – |
| CC(C)Cc1ccc(-c2cccn3cc(-c4ccccc4)nc23)cc1 | 50 to 75 | 75 to 100 | 75 to 100 | – | – | – | – | – | – | – | – | – |
| Cc1ccc(-c2cn3cccc(-c4ccc(F)cc4)c3n2)cc1 | 75 to 100 | 50 to 75 | 75 to 100 | – | – | – | – | – | – | – | – | – |
| c1ccc(-c2cn3cccc(-c4ccccc4)c3n2)cc1 | 75 to 100 | 50 to 75 | 50 to 75 | – | – | 4.21 | – | – | – | 4.09 | – | Not Active |
| COc1ccc(-c2cn3cccc(-c4cc(OC)cc(OC)c4)c3n2)cc1 | 75 to 100 | 75 to 100 | 75 to 100 | – | – | – | – | – | – | – | – | – |
| Cc1ccc(-c2cn3cccc(-c4ccccc4)c3n2)cc1 | 75 to 100 | 50 to 75 | 50 to 75 | – | – | – | – | – | – | – | – | – |
| COc1cccc(-c2cn3cccc(-c4ccc(-c5ccccc5)cc4)c3n2)c1 | 75 to 100 | 75 to 100 | 75 to 100 | – | – | – | – | – | – | – | – | – |
| COc1ccc(-c2cn3cccc(-c4ccc(Cl)cc4)c3n2)cc1 | 75 to 100 | 75 to 100 | 75 to 100 | – | – | – | – | – | – | – | – | – |
| COC(=O)c1ccc(-c2cccn3cc(-c4ccccc4)nc23)cc1 | 75 to 100 | 25 to 50 | 0 to 25 | 6.04 | – | – | 4.10 | – | 6.92 | 6.18 | Not Active | Not Active |
| COc1ccc(-c2cn3cccc(-c4ccc(-c5ccccc5)cc4)c3n2)cc1 | 50 to 75 | 75 to 100 | 75 to 100 | – | – | – | – | – | – | – | – | – |
| COc1ccc(-c2cn3cccc(-c4cc(OC)c(OC)c(OC)c4)c3n2)cc1 | 75 to 100 | 75 to 100 | 75 to 100 | – | – | – | – | – | – | – | – | – |
